From article PMC9301648 (ACS Omega, 2022)

Assays:
[1] = cytotoxicity toward MRC5 cells, same conditions without virus infection; assay type: cell-based; conditions: human
How it was run: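 Run in parallel with the antiviral CPE assay under identical conditions without virus infection. MRC5 cells were seeded at 20,000 cells/well and cultured overnight at 37 °C, 5% CO₂. Test compound diluted in assay medium was added; final DMSO 0.5%. Viability was read by CellTiter Glo. Single-point at 25 μM; CC50 by four-parameter log(inhibitor) vs response variable-slope regression.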

[2] = system: human coronavirus (HCoV) 229E; experiment: cytopathic effect; assay type: cell-based; conditions: for inhibition at 25 µM: unidentified human coronavirus, MRC5, read-out: normalized inhibition % (25 μM); for inhibition of HCoV 229E in words: 25 μM, MRC5 cells
How it was run: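 MRC5 cells were seeded at 20,000 cells/well and grown overnight at 37 °C, 5% CO₂. Test compound diluted in assay medium was added, then HCoV 229E diluted in assay medium; final DMSO 0.5%. CPE was read by CellTiter Glo. Protection at each concentration was normalized to virus-only control. Screen at 25 μM; EC50 from full dose–response by four-parameter variable-slope nonlinear regression.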

SMILES	cytotoxicity at 3 days, 25 µM [1] [%]	inhibition at 25 µM [2] [%]	CC50 at 3 days [1] [µM]	inhibition of HCoV 229E in words [2]
CC(=O)OC[C@@]1(C)[C@H]2CC[C@@H]3CN(Cc4ccccc4)[C@@H](C4=CCOC4=O)C[C@H]3[C@]2(C)CC[C@H]1OC(C)=O [4a, ((2R,4aS,6aS,7R,8R,10aS,10bR)-8-Acetoxy-3-benzyl-7,10a-dimethyl-2-(2-oxo-2,5-dihydrofuran-3-yl)tetradecahydrobenzo[f]isoquinolin-7-yl)methyl Acetate]	15.5	66.8	–	–
CC(=O)OC[C@@]1(C)[C@H]2CC[C@@H]3CN(Cc4ccc(Br)cc4)[C@@H](C4=CCOC4=O)C[C@H]3[C@]2(C)CC[C@H]1OC(C)=O [4d, ((2R,4aS,6aS,7R,8R,10aS,10bR)-8-Acetoxy-3-(4-bromobenzyl)-7,10a-dimethyl-2-(2-oxo-2,5-dihydrofuran-3-yl)tetradecahydrobenzo[f]isoquinolin-7-yl)methyl Acetate]	-3	110	–	–
CC(=O)OC[C@@]1(C)[C@H]2CC[C@@H]3CN(Cc4ccc(C(F)(F)F)cc4)[C@@H](C4=CCOC4=O)C[C@H]3[C@]2(C)CC[C@H]1OC(C)=O [4h, ((2R,4aS,6aS,7R,8R,10aS,10bR)-8-Acetoxy-7,10a-dimethyl-2-(2-oxo-2,5-dihydrofuran-3-yl)-3-(4-(trifluoromethyl)benzyl)tetradecahydrobenzo[f]isoquinolin-7-yl)methyl Acetate]	-5.4	119	–	–
CC(=O)OC[C@@]1(C)[C@H]2CC[C@@H]3CN(Cc4ccc(O)cc4)[C@@H](C4=CCOC4=O)C[C@H]3[C@]2(C)CC[C@H]1OC(C)=O [4j, ((2R,4aS,6aS,7R,8R,10aS,10bR)-8-Acetoxy-3-(4-hydroxybenzyl)-7,10a-dimethyl-2-(2-oxo-2,5-dihydrofuran-3-yl)tetradecahydrobenzo[f]isoquinolin-7-yl)methyl Acetate]	-5.2	55.6	–	–
CC(=O)OC[C@@]1(C)[C@H]2CC[C@@H]3CN(Cc4ccccc4F)[C@@H](C4=CCOC4=O)C[C@H]3[C@]2(C)CC[C@H]1OC(C)=O [4l, ((2R,4aS,6aS,7R,8R,10aS,10bR)-8-Acetoxy-3-(2-fluorobenzyl)-7,10a-dimethyl-2-(2-oxo-2,5-dihydrofuran-3-yl)tetradecahydrobenzo[f]isoquinolin-7-yl)methyl Acetate]	-19.5	148	> 100	–
CC(=O)OC[C@@]1(C)[C@H]2CC[C@@H]3CN(Cc4cccc(Cl)c4)[C@@H](C4=CCOC4=O)C[C@H]3[C@]2(C)CC[C@H]1OC(C)=O [4m, ((2R,4aS,6aS,7R,8R,10aS,10bR)-8-Acetoxy-3-(3-chlorobenzyl)-7,10a-dimethyl-2-(2-oxo-2,5-dihydrofuran-3-yl)tetradecahydrobenzo[f]isoquinolin-7-yl)methyl Acetate]	-13.2	130	> 100	–
CC(=O)OC[C@@]1(C)[C@H]2CC[C@@H]3CN(Cc4ccc(F)c(Cl)c4)[C@@H](C4=CCOC4=O)C[C@H]3[C@]2(C)CC[C@H]1OC(C)=O [4n, ((2R,4aS,6aS,7R,8R,10aS,10bR)-8-Acetoxy-3-(3-chloro-4-fluorobenzyl)-7,10a-dimethyl-2-(2-oxo-2,5-dihydrofuran-3-yl)tetradecahydrobenzo[f]isoquinolin-7-yl)methyl Acetate]	-4.9	102	–	–
CC(=O)OC[C@@]1(C)[C@H]2CC[C@@H]3CN(Cc4ccco4)[C@@H](C4=CCOC4=O)C[C@H]3[C@]2(C)CC[C@H]1OC(C)=O [4o, ((2R,4aS,6aS,7R,8R,10aS,10bR)-8-Acetoxy-3-(furan-2-ylmethyl)-7,10a-dimethyl-2-(2-oxo-2,5-dihydrofuran-3-yl)tetradecahydrobenzo[f]isoquinolin-7-yl)methyl Acetate]	-4.5	58.4	–	weak inhibition effect
CC(=O)OC[C@@]1(C)[C@H]2CC[C@@H]3CN(Cc4cccs4)[C@@H](C4=CCOC4=O)C[C@H]3[C@]2(C)CC[C@H]1OC(C)=O [4p, ((2R,4aS,6aS,7R,8R,10aS,10bR)-8-Acetoxy-7,10a-dimethyl-2-(2-oxo-2,5-dihydrofuran-3-yl)-3-(thiophen-2-ylmethyl)tetradecahydrobenzo[f]isoquinolin-7-yl)methyl Acetate]	4.2	26.9	–	weak inhibition effect
CC(=O)OC[C@@]1(C)[C@H]2CC[C@@H]3CN(Cc4cccc5ccccc45)[C@@H](C4=CCOC4=O)C[C@H]3[C@]2(C)CC[C@H]1OC(C)=O [4q, ((2R,4aS,6aS,7R,8R,10aS,10bR)-8-Acetoxy-7,10a-dimethyl-3-(naphthalen-1-ylmethyl)-2-(2-oxo-2,5-dihydrofuran-3-yl)tetradecahydrobenzo[f]isoquinolin-7-yl)methyl Acetate]	-14.7	121	–	–
CCCN1C[C@H]2CC[C@@H]3[C@](C)(COC(C)=O)[C@H](OC(C)=O)CC[C@@]3(C)[C@@H]2C[C@@H]1C1=CCOC1=O [4r, ((2R,4aS,6aS,7R,8R,10aS,10bR)-8-Acetoxy-7,10a-dimethyl-2-(2-oxo-2,5-dihydrofuran-3-yl)-3-propyltetradecahydrobenzo[f]isoquinolin-7-yl)methyl Acetate]	-5.6	51.4	–	–
CC(=O)OC[C@@]1(C)[C@H]2CC[C@@H]3CN(CCC(C)C)[C@@H](C4=CCOC4=O)C[C@H]3[C@]2(C)CC[C@H]1OC(C)=O [4v, ((2R,4aS,6aS,7R,8R,10aS,10bR)-8-Acetoxy-3-isopentyl-7,10a-dimethyl-2-(2-oxo-2,5-dihydrofuran-3-yl)tetradecahydrobenzo[f]isoquinolin-7-yl)methyl Acetate]	3.2	102	–	–
CC(=O)OC[C@@]1(C)[C@H]2CC[C@@H]3CN(C4CCCC4)[C@@H](C4=CCOC4=O)C[C@H]3[C@]2(C)CC[C@H]1OC(C)=O [4w, ((2R,4aS,6aS,7R,8R,10aS,10bR)-8-Acetoxy-3-cyclopentyl-7,10a-dimethyl-2-(2-oxo-2,5-dihydrofuran-3-yl)tetradecahydrobenzo[f]isoquinolin-7-yl)methyl Acetate]	-4.5	11.3	–	–
CC(=O)OC[C@@]1(C)[C@H]2CC[C@@H]3CN(C4CCCCCC4)[C@@H](C4=CCOC4=O)C[C@H]3[C@]2(C)CC[C@H]1OC(C)=O [4y, ((2R,4aS,6aS,7R,8R,10aS,10bR)-8-Acetoxy-3-cycloheptyl-7,10a-dimethyl-2-(2-oxo-2,5-dihydrofuran-3-yl)tetradecahydrobenzo[f]isoquinolin-7-yl)methyl Acetate]	-18.2	135	> 100	–
Cc1ccc(CN2C[C@H]3CC[C@@H]4[C@]5(C)COC(C)(C)O[C@@H]5CC[C@@]4(C)[C@@H]3C[C@@H]2C2=CCOC2=O)cc1 [9f, 3-((4aR,4bS,6aS,9R,10aR,10bS,12aR)-2,2,4a,10b-Tetramethyl-8-(4-methylbenzyl)tetradecahydro-4H-[1,3]dioxino[5′,4′:3,4]benzo[1,2-f]isoquinolin-9-yl)furan-2(5H)-one]	-1.6	100	> 100	good inhibition
CC1(C)OC[C@@]2(C)[C@H]3CC[C@@H]4CN(Cc5ccc(C(C)(C)C)cc5)[C@@H](C5=CCOC5=O)C[C@H]4[C@]3(C)CC[C@H]2O1 [9g, 3-((4aR,4bS,6aS,9R,10aR,10bS,12aR)-8-(4-(tert-Butyl)benzyl)-2,2,4a,10b-tetramethyltetradecahydro-4H-[1,3]dioxino[5′,4′:3,4]benzo[1,2-f]isoquinolin-9-yl)furan-2(5H)-one]	-0.2	103	–	–
CC1(C)OC[C@@]2(C)[C@H]3CC[C@@H]4CN(Cc5ccc([N+](=O)[O-])cc5)[C@@H](C5=CCOC5=O)C[C@H]4[C@]3(C)CC[C@H]2O1 [9h, 3-((4aR,4bS,6aS,9R,10aR,10bS,12aR)-2,2,4a,10b-Tetramethyl-8-(4-nitrobenzyl)tetradecahydro-4H-[1,3]dioxino[5′,4′:3,4]benzo[1,2-f]isoquinolin-9-yl)furan-2(5H)-one]	-4.7	102	–	–
C[C@@]12COCO[C@@H]1CC[C@]1(C)[C@@H]2CC[C@@H]2CN(Cc3cccs3)[C@@H](C3=CCOC3=O)C[C@H]21 [10d, 3-((4aR,4bS,6aS,9R,10aR,10bS,12aR)-4a,10b-Dimethyl-8-(thiophen-2-ylmethyl)tetradecahydro-4H-[1,3]dioxino[5′,4′:3,4]benzo[1,2-f]isoquinolin-9-yl)furan-2(5H)-one]	-13.4	58.6	–	–
C[C@]1(CO)[C@H]2CC[C@@H]3CN(Cc4ccccc4)[C@@H](C4=CCOC4=O)C[C@H]3[C@]2(C)CC[C@H]1O [11a, 3-((2R,4aS,6aS,7R,8R,10aS,10bR)-3-Benzyl-8-hydroxy-7-(hydroxymethyl)-7,10a-dimethyltetradecahydrobenzo[f]isoquinolin-2-yl)furan-2(5H)-one]	-4.8	39.7	–	–
C=C1CC[C@@H]2[C@](C)(CO)[C@H](O)CC[C@@]2(C)[C@@H]1C/C=C1/C(=O)OC[C@H]1O [andrographolide 1, andrographolide, reference compound]	23.6	34.8	–	–
